Compound activity (PubChem)
Shown are actives, neighbours in structure and some others; about 2.7% of the full set was active somewhere.
FGF22 binding = FGF22 (human) thermal shift binding; Q9HCT0; recombinant FGF22 thermal shift, SYPRO orange fluorescence; percent of sucrose octasulfate shift, DMSO zero; activity (Tm shift, normalised), % at 9.99 µM; actives 1.5% (n = 340,000); AID 651658;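 active = mean Tm shift, scaled 0 neutral to 100 positive control, at about 1.3% or above, every replicate too, limit read from the data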
Target sequence (Q9HCT0 whole entry, looked up): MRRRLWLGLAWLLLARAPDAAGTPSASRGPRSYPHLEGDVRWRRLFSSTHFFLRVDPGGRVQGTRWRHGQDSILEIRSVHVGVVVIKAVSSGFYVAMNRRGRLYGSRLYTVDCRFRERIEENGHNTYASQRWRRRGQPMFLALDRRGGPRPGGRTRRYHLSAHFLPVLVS
CFTR F508del cor = correctors of CFTR F508del function in bronchial epithelial cells; CFBE cells, YFP halide quenching; stimulated with forskolin plus potentiator P3; % fluorescence drop versus neutral controls; activity (quench increase), % at 7.58 µM; actives 0.36% (n = 350,000); AID 720511;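 active = mean added fluorescence quench of at least 8% versus neutral control, with both replicates also reaching 8%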;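 note: cells transiently co-express mutant CFTR-F508del with the halide-sensitive YFP; corrector assay measuring rescue of mutant channel to the surface after 24 h compound exposure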
E-selectin induc = induces E-selectin expression in human endothelial cells; P16581; HUVEC E-selectin immunofluorescence imaging; normalized: neutral wells 0, TNF-alpha wells 100; activation, % at 7.58 µM; actives 0.37% (n = 260,000); AID 686992;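 active = mean E-selectin-positive cell signal at least 10% of the positive control, reached in at least 60% of replicates, without over 20% cell loss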
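assay system = HUVEC, human umbilical vein endothelial cells | input = 3,000 HUVEC seeded per well | medium = EGM-2 growth medium on 0.1% gelatin-coated wells | dosing = one compound dose added by pin transfer | signal = immunofluorescence imaging | read-out basis = % PE-positive cells | control set = TNF-alpha, DMSO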
S100A4 inh HTS = inhibitors of human S100A4 binding to myosin IIA peptide; P26447; S100A4/TAMRA-MyoIIA peptide fluorescence polarization; inhibition, % at 10.7 µM; actives 0.14% (n = 360,000);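 active = mean inhibition of at least 70% across replicates, with every replicate also reaching that level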
Target sequence (P26447 whole entry, looked up): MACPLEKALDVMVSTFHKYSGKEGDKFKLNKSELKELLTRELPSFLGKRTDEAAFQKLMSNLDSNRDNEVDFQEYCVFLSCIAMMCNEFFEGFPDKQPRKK
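Test system: S100A4 monomer protein. Medium: HEPES buffer with Ca2+, pH 7.2. Reagent: fluorescent myosin IIA peptide, 5 nM. Compound dosing: single-point compound testing. Timing: 5 min between mix addition and reading. Benchmarks: DMSO neutral and TFP positive wells.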
HIV Env fusion = inhibitors of HIV Env-mediated cell fusion; HeLa-JRFL Env/CEM21 cell fusion, luciferase; inhibition, % at 12.3 µM; actives 1.1% (n = 360,000);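 active = mean replicate inhibition score of at least 50 and every replicate individually at or above 50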;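 note: 0% = plate neutral controls and 100% = maraviroc near 300 nM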
Numbers without * were called inactive; nt = no result shown; + = active, no number; [ ] = dose if it differs, or a comment.

SMILES	FGF22 binding	CFTR F508del cor	E-selectin induc	S100A4 inh HTS	HIV Env fusion
COc1ccccc1OCCNS(=O)(=O)c1ccc2oc3ccccc3c2c1	nt	nt	nt	nt	58*
COc1ccccc1CNC(=O)C[C@H]1CC[C@@H](NC(C)=O)[C@H](CO)O1	0	2	0	2	-1[16.7 µM]
Fc1ccc(NC(=S)N2CCN(c3cccc(C(F)(F)F)c3)CC2)cc1	0	nt	148*	3	14
CCOC(=O)c1c[nH]n2c(=S)ncnc12	43*	1	1	-1	-19
C[C@@H]1CN([C@H](C)CO)S(=O)(=O)c2ccc(C#CC3CCCCC3)cc2O[C@@H]1CN(C)Cc1cccnc1	0	7	0	-25	5[16.7 µM]
CC1(C(=O)Nc2ccccc2)Cc2ccccc2C(=O)O1 (configuration not stated)	0	-7	1	-1	15
COc1ccc(C(C(=O)NC2CCCC2)n2c(Cc3cc(F)cc(F)c3)nc3ccccc32)cc1 (configuration not stated)	0	1	0	-2	33
NCCNc1ccc2nnnn2n1	43*	1	1	0	13
CC(Cl)=CCn1c(NCCc2ccccc2)nc2c1c(=O)n(C)c(=O)n2C	0	2	nt	1	94*
O=C(Nc1cc(S(=O)(=O)N2CCOCC2)ccc1Cl)C1CCC1	nt	-3	0	15	41
Cc1ccc(S(=O)(=O)N(C)C[C@H]2Oc3ccc(NC(=O)Nc4c(C)noc4C)cc3CC(=O)N([C@H](C)CO)C[C@H]2C)cc1	0	-4	0	-3	-6[16.7 µM]
C[C@H](CO)N1C[C@H](C)[C@H](CN(C)C(=O)CCCN(C)C)OCCCC[C@H](C)Oc2ccc(NC(=O)Cc3ccccc3)cc2C1=O	0	-3	nt	-17	-3[16.7 µM]
CS(=O)(=O)c1cccc(-c2csc(N3CCC(C(N)=O)CC3)n2)c1	43*	-1	0	0	nt
C[C@@H]1CN([C@H](C)CO)C(=O)Cc2cc(NC(=O)c3ccncc3)ccc2O[C@H]1CN(C)C(=O)Nc1ccc(C(F)(F)F)cc1	0	7	20	-31	-21[16.7 µM]
CO[C@H]1CN(C)C(=O)c2cc(NC(C)=O)ccc2OC[C@H](C)N(CC2CC2)C[C@H]1C	0	-2	0	19	nt
Cc1ccc(C(=O)OCC(=O)N2C(C)CCCC2C)cc1S(=O)(=O)N1CCOCC1 (configuration not stated)	0	1	0	14	nt
O=C(C[C@H]1CC[C@H]2[C@@H](COC[C@@H](O)CN2CC2CC2)O1)NCC1CC1	nt	1	0	10	nt
C[C@@H]1CN([C@H](C)CO)C(=O)Cc2cc(NS(=O)(=O)c3ccccc3)ccc2O[C@@H]1CN(C)Cc1ccc(C(F)(F)F)cc1	0	2	47*	-1	nt
COc1ccc(Cc2c(-c3ccco3)nc3c(C)cc(Br)cn23)c(C)c1	0	-4	nt	-55	73*
O=C(Nc1ccc(F)cc1)Nc1ccc2c(c1)[C@@H]1C[C@H](CC(=O)N3CCCCC3)O[C@@H](CO)[C@@H]1O2	0	3	0	nt	75*[16.7 µM]
CC1CN(C(=S)SCCN2C(=O)CCC2=O)CC(C)O1 (configuration not stated)	44*	1	0	-2	2
CCOC(=O)C1(Cc2ccccc2)CCN(Cc2cccc(OC)c2O)CC1	0	3	nt	-3	-1
COc1ccc(NC(=O)Nc2ccc3c(c2)C(=O)N([C@H](C)CO)C[C@H](C)[C@H](CN(C)CC2CC2)OCCCC[C@H](C)O3)cc1	0	3	0	-3	64*[16.7 µM]
COc1ccc(/C=N/NC(=O)c2cc3cc(OC)c(OC)cc3[nH]2)cc1	0	nt	1	0	-7
C[C@@H](NC(=O)C[C@H]1CC[C@H](NC(=O)c2cccnc2)[C@@H](CO)O1)c1ccccc1	0	0	0	6	-6[16.7 µM]
SMILES	FGF22 binding	CFTR F508del cor	E-selectin induc	S100A4 inh HTS	HIV Env fusion
O=C1NC(c2ccccc2)=CC(c2ccccc2)N1 (configuration not stated)	44*	2	nt	0	-6
CCOC(=O)N1CCN(C(=O)CSc2ccc3nnc(-c4ccccn4)n3n2)CC1	0	-9	1	-4	1
CCc1cc2c(=O)c(-c3nc4ccccc4n3C)c(C(C)C)oc2c(CN2CCN(C)CC2)c1O	nt	nt	nt	nt	57*
CCOC(=O)N1CCN=C1SCc1ccc(Cl)c(Cl)c1	0	-2	119*	-3	-1
COc1ccc(OC)c(/C=C/C(=O)OCC(=O)N2C(C)CCCC2C)c1 (configuration not stated)	0	-2	0	-4	92*
O=C(c1cc(Br)c(Br)s1)N1CCOCC1	nt	-2	0	-3	63*
Cc1cccc(NC(=O)c2ccc(S(=O)(=O)N3CC(C)OC(C)C3)cc2)n1 (configuration not stated)	0	-1	1	-4	56*
C[C@H](CO)N1C[C@H](C)[C@H](CN(C)C(=O)Nc2ccc(C(F)(F)F)cc2)Oc2ccc(NC(=O)Cn3cnnn3)cc2CC1=O	0	-3	41*	0	-13[16.7 µM]
CN(C)C(=O)C[C@@H]1C=C[C@@H](NC(=O)Nc2cccc(F)c2)[C@H](CO)O1	0	-1	0	5	2[16.7 µM]
CC(=O)N(C)C[C@@H]1Oc2ncc(C#Cc3ccncc3)cc2C(=O)N([C@@H](C)CO)C[C@H]1C	0	-3	0	4	-16[16.7 µM]
O=C(NC(c1ccc(F)cc1)c1ccc2ccccc2n1)C1CCN(Cc2ccc3ccccc3n2)CC1 (configuration not stated)	0	0	0	-2	9
O=C(Nc1ccc([N+](=O)[O-])cc1)Nc1ccc2c(c1)OCCO2	0	-3	nt	0	-118
C[C@H]1CCCCO[C@H](CN(C)Cc2ccc3c(c2)OCO3)[C@@H](C)CN([C@@H](C)CO)C(=O)c2cc(NS(=O)(=O)c3cccs3)ccc2O1	0	1	0	nt	18[16.7 µM]
OC[C@@H]1[C@@H](c2ccc(-c3ccccc3)cc2)[C@@H]2CN(Cc3ccccn3)CCCCN12	0	1	0	-3	nt
COCCNC(=O)[C@@H]1[C@@H](CO)[C@@H]2Cn3c(ccc(-c4ccc(OC)cc4)c3=O)[C@H]1N2C(=O)NC(C)C	0	0	0	11	nt
